Assays:
MS2 coat protein [1] = test: apparent Kd, MS2 coat protein; higher = weaker binding; RNA-MaP array
Outline: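 RNA designs were transcribed from sequenced DNA templates on an Illumina sequencing chip and then incubated at room temperature with fluorescently labeled MS2 coat protein at 1.5 nM to 3 μM, with or without input ligand, in Tris-HCl pH 7.5 buffer containing KCl, MgCl2, BSA, DTT, tRNA and Tween20. Incubation lasted 0.8–1.5 h at the lowest protein concentrations and 10–20 min at the highest. Apparent Kd is the median of binding-curve fits made for each cluster. Designs measured on fewer than 10 clusters were excluded.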

MS2 coat protein [2] = test: apparent Kd, MS2 coat protein; higher = weaker binding; RNA-MaP array; FMN 200 µM where present
Outline: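 Stalled E. coli RNA polymerase transcribed each design on Illumina sequencing-chip clusters. The clusters were titrated with SNAP-549-labelled MS2 coat protein, starting at 0.7 or 1.5 nM and doubling up to 3 µM, first without ligand and then with constant ligand, in 100 mM Tris-HCl pH 7.5, 80 mM KCl, 4 mM MgCl2, BSA, DTT, yeast tRNA and Tween-20. Green signal was normalised to red-channel RNA signal and to the control-cluster median Fmax. The apparent Kd is the median of filtered binding-curve fits made for each cluster.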

[3] = designed as: OFF switch for flavin mononucleotide, no ligand
[4] = ligand present: flavin mononucleotide, designed as: OFF switch for flavin mononucleotide
[5] = designed as: ON switch for flavin mononucleotide, no ligand
[6] = ligand present: flavin mononucleotide, designed as: ON switch for flavin mononucleotide

## AAAACUUCUAAGAAGGUGAUUUGGGCAUAUCGUCGUUUUACAUGAGGAUCACCCAUGUUUAACGUCAAGGAUAUUAGGGAUUCC
MS2 coat protein [1]; [3]
  apparent Kd: 6.11 nM
MS2 coat protein [1]; [4]
  apparent Kd: 5.9 nM

## AAAAUACAUGAGGAUCACCCAUGUCGCAAAUGCAUAGGAUAUGAUGAUGCUAAACACGCAUCAGAAGGAUGUAGAA
MS2 coat protein [1]; [5]
  apparent Kd: 10.9 nM
MS2 coat protein [1]; [6]
  apparent Kd: 9.52 nM

## AAACGGUAAGGAUAUCCACCAGGAUUGGAGCCACCUAAUUCGGAGAAGGUACAUGAGGAUCACCCAUGUCGGGU
MS2 coat protein [1]; [3]
  apparent Kd: 146 nM
MS2 coat protein [1]; [4]
  apparent Kd: 124 nM

## UUUAUAUAGUAAGGAUAUGUAUUAUUUUUGUCAACAGAAGGUACUGACAUGAGGAUCACCCAUGUUUUAGUGUGGGCAUGUAGU
MS2 coat protein [2]; [3]
  apparent Kd: 219 nM
MS2 coat protein [2]; [4]
  apparent Kd: 283 nM

## UUUAUGGGACAGAAGGGCAUUUACAUGAGGAUCACCCAUGUUCAUCAUUGCAGGAUAUGUAUUACAUGAGGAUCACCUAUGUUC
MS2 coat protein [2]; [5]
  apparent Kd: 170 nM
MS2 coat protein [2]; [6]
  apparent Kd: 82.5 nM

## UUUAUUAAACAAGGAUAUCAUUUGUGUACAAGUUUUACAUGAGGAUCACCCAUGUUAAAUGGUUUUGAGAAGGUGUUUAGAAUU
MS2 coat protein [2]; [5]
  apparent Kd: 34.2 nM
MS2 coat protein [2]; [6]
  apparent Kd: 25.2 nM

## UUUAUUAACAAGAAGGCAUACAUGAGGAUCACCCAUGUUCUACAUGGAUAAUGAGGAUAUUGCUAAUACAUGAGGAUCACCCAU
MS2 coat protein [2]; [3]
  apparent Kd: 50.6 nM
MS2 coat protein [2]; [4]
  apparent Kd: 53 nM

## UUUAUUUAGGCAGGAUAUACAUGUAUAUAUAUUUUUUUAUAUAUUAUUACAUGAGGAUCACCCAUGUAGAAGGGCCUUAUUAUA
MS2 coat protein [2]; [3]
  apparent Kd: 75.6 nM
MS2 coat protein [2]; [4]
  apparent Kd: 89.1 nM

## UUUAUUUCGGCAGGAUAUACAUGUAUAUAUAUUUCUUUAUAUCUUAUUACAUGAGGAUCACCCAUGUAGAAGGGCCUUCUUAUC
MS2 coat protein [2]; [3]
  apparent Kd: 47.7 nM
MS2 coat protein [2]; [4]
  apparent Kd: 46 nM

## UUUAUUUUGCAAGGAUAUGUUUAAUUUUAGUUUCCUUAUACAUGAGGAUCACCCAUGUUAUACUUACAGAAGGUGCAUAAUUUU
MS2 coat protein [2]; [3]
  apparent Kd: 81.6 nM
MS2 coat protein [2]; [4]
  apparent Kd: 59 nM

## UUUCAGUCAGGAUAUCGUUAAUUUAAUUGUUUGUAUUAGUUCGAGAAGGGACAUGAGGAUCACCCAUGUACUUU
MS2 coat protein [2]; [3]
  apparent Kd: 24.3 nM
MS2 coat protein [2]; [4]
  apparent Kd: 25.5 nM

## UUUCCGCGAGGAUAUGCGGGCUGUGCUUUUCAUUUCUUACAACAUGAGGAUCACCCAUGUAGAAGGUGCUUCUU
MS2 coat protein [2]; [3]
  apparent Kd: 213 nM
MS2 coat protein [2]; [4]
  apparent Kd: 189 nM

## UUUCUUGGGCAAGGAUAUCCUGUGCGGUUCCGGCUCGUGUCUGUCACAUGAGGAUCACCCAUGUGGGAGAAGGUGCCUGCAGUC
MS2 coat protein [2]; [3]
  apparent Kd: 6.22 nM
MS2 coat protein [2]; [4]
  apparent Kd: 7.07 nM

## UUUGACAGCUAGAGUUGUUAAGUACAUGAGGAUCACCCAUGUCAGGAUAUCCUUCCGCAAUGCGAGGAGAAGGGACAGGGUCCC
MS2 coat protein [2]; [3]
  apparent Kd: 104 nM
MS2 coat protein [2]; [4]
  apparent Kd: 232 nM

## UUUGAUUAUGUGAGGAUAUACUGUUUGUAUUGAUUGUAGAAGGUACAUGAGGAUCACCCAUGUUUUGUAUUUAU
MS2 coat protein [2]; [3]
  apparent Kd: 18.6 nM
MS2 coat protein [2]; [4]
  apparent Kd: 19.4 nM

## UUUGUAUAGCAAGGAUAUGUUUAAUUAUAGUUGCCUCAUACAUGAGGAUCACCCAUGUUUUACUUACAGAAGGUGCAAUGAUUU
MS2 coat protein [2]; [3]
  apparent Kd: 316 nM
MS2 coat protein [2]; [4]
  apparent Kd: 317 nM

## UUUGUUUUGCAAGGAUAUGUUUAAUUUUAUUUUCCUUACACAUGAGGAUCACCCAUGUUAUACUUACAGAAGGUGCGUAAUUUG
MS2 coat protein [2]; [3]
  apparent Kd: 158 nM
MS2 coat protein [2]; [4]
  apparent Kd: 151 nM

## UUUUAACAUGAGGAUCACCCAUGUGAGGAUAUCGAAAUUUAUAUUAAUAUUAAUAAUUCGAGAAGGCACAUUUU
MS2 coat protein [2]; [3]
  apparent Kd: 142 nM
MS2 coat protein [2]; [4]
  apparent Kd: 137 nM

## UUUUAACAUGAGGAUCACCCAUGUGAGGAUAUCGAAAUUUAUAUUAAUAUUAAUAUAACGAGAAGGCACAUUUU
MS2 coat protein [2]; [3]
  apparent Kd: 52 nM
MS2 coat protein [2]; [4]
  apparent Kd: 70.2 nM

## UUUUAACAUGAGGAUCACCCAUGUGAGGAUAUCGAAAUUUAUAUUAAUAUUAUUUUAACGAGAAGGCACAUUUU
MS2 coat protein [2]; [3]
  apparent Kd: 76.7 nM
MS2 coat protein [2]; [4]
  apparent Kd: 84.2 nM

## UUUUAACAUGAGGAUCACCCAUGUGAGGAUAUCGAAAUUUAUAUUAAUAUUUAUAUUUCGAGAAGGCACAUUUU
MS2 coat protein [2]; [3]
  apparent Kd: 204 nM
MS2 coat protein [2]; [4]
  apparent Kd: 191 nM

## UUUUAACAUGAGGAUCACCCAUGUGAGGAUAUCGAAAUUUAUAUUAAUAUUUUUAAAACGAGAAGGCACAUUUU
MS2 coat protein [2]; [3]
  apparent Kd: 61.3 nM
MS2 coat protein [2]; [4]
  apparent Kd: 84.8 nM

## UUUUACAUAGGAUAUAGUUUCUUUUACAUGAGGAUCACCCAUGUUUCUCUUCUCUCUCUUCUAGAAGGAUGUUUCU
MS2 coat protein [2]; [3]
  apparent Kd: 34.8 nM
MS2 coat protein [2]; [4]
  apparent Kd: 31.4 nM

## UUUUACAUAGGAUAUAGUUUGUUGUACAUGAGGAUCACCCAUGUUUUUGGUUGUGCUUUUCUAGAAGGAUGUUUCU
MS2 coat protein [2]; [3]
  apparent Kd: 47.7 nM
MS2 coat protein [2]; [4]
  apparent Kd: 41.7 nM

## UUUUACCAAGGAUAUACAUUUUUUUUAUUAUUUUCAUUAUAACAUGAGGAUCACCCAUGUAGAAGGUGGAUUUU
MS2 coat protein [2]; [3]
  apparent Kd: 54 nM
MS2 coat protein [2]; [4]
  apparent Kd: 47.9 nM

## UUUUACGGAGGAUAUACAUUUUUUUUAUUAUCCUCAUUAUUACAUGAGGAUCACCCAUGUAGAAGGCCGAUUUU
MS2 coat protein [2]; [3]
  apparent Kd: 42.6 nM
MS2 coat protein [2]; [4]
  apparent Kd: 173 nM

## UUUUAGAGAGGAUAUACAUUUUUUUAUUUAUUUAUAAUAUUACAUGAGGAUCACCCAUGUAGAAGGCUCAUUUU
MS2 coat protein [2]; [3]
  apparent Kd: 28.8 nM
MS2 coat protein [2]; [4]
  apparent Kd: 22 nM

## UUUUAGGAAGGAUAUACAUUUUUUUUAUUAUCCUCAUUAUUACAUGAGGAUCACCCAUGUAGAAGGUCCAUUUU
MS2 coat protein [2]; [3]
  apparent Kd: 172 nM
MS2 coat protein [2]; [4]
  apparent Kd: 137 nM

## UUUUAGGUAGGAUAUACAUUUUUUUUAUUAUCCUCAUUAUUACAUGAGGAUCACCCAUGUAGAAGGACCAUUUU
MS2 coat protein [2]; [3]
  apparent Kd: 215 nM
MS2 coat protein [2]; [4]
  apparent Kd: 341 nM

## UUUUAGUAAGGAUAUGCGUAGAUCUACGAAAGUAGAUCUACGCAGAAGGUACAUGAGGAUCACCCAUGUAGAUU
MS2 coat protein [2]; [3]
  apparent Kd: 21.5 nM
MS2 coat protein [2]; [4]
  apparent Kd: 26.7 nM

## UUUUAGUCAGGAUAUACAUGAGGAUCACCCAUGUAAAAUUUUAAUUUAAUUUUAAGGUGUAGAAGGGACAUUAA
MS2 coat protein [2]; [3]
  apparent Kd: 27.6 nM
MS2 coat protein [2]; [4]
  apparent Kd: 29.4 nM

## UUUUAUAGAACAGGAUAUGUGGGCGGGUCCGACGGGAUCCACCACAUGAGGAUCACCCAUGUGACACAGAAGGGUUCCAGAAAC
MS2 coat protein [2]; [5]
  apparent Kd: 474 nM
MS2 coat protein [2]; [6]
  apparent Kd: 24.2 nM

## UUUUGGCAUGUAGGAUAUGGGUCCGAUUAGGAUUUAGAAGGACAUGAGGAUCACCCAUGUGCAUUUAAUUGGUCUUUUUUUUUU
MS2 coat protein [2]; [3]
  apparent Kd: 102 nM
MS2 coat protein [2]; [4]
  apparent Kd: 133 nM

## UUUUGGUCAGGAUAUUGUUAGUUUAGUUGUUUGUAUUAGUUCGAGAAGGGACAUGAGGAUCACCCAUGUGGUUU
MS2 coat protein [2]; [3]
  apparent Kd: 71.8 nM
MS2 coat protein [2]; [4]
  apparent Kd: 58.9 nM

## UUUUUAAAUAUAGGAUAUGGAAACAUGAGGAUCACCCAUGUAUGAUAAGAUAAAUUAUGAUAUAGCCAGAAGGAUAUUAUUUUU
MS2 coat protein [2]; [5]
  apparent Kd: 32.1 nM
MS2 coat protein [2]; [6]
  apparent Kd: 29.7 nM

## UUUUUGUCAGGAUAUCAAAAGUACUACUUCGGUAGUACUUUUGAGAAGGGACAUGAGGAUCACCCAUGUAGUUU
MS2 coat protein [2]; [3]
  apparent Kd: 61.4 nM
MS2 coat protein [2]; [4]
  apparent Kd: 285 nM

## UUUUUGUGAGGAUAUCAGUAGUAAAUAAAUAAAAUUACUACUGAGAAGGCACAUGAGGAUCACCCAUGUUCCUU
MS2 coat protein [2]; [3]
  apparent Kd: 13.7 nM
MS2 coat protein [2]; [4]
  apparent Kd: 33.4 nM

## UUUUUUAAGUAAGGAUAUCGGUCUUAGUUAGGUCGAGAAGGUACAUGAGGAUCACCCAUGUUGUUUUUUUUUUCUUUUUUUUUU
MS2 coat protein [2]; [3]
  apparent Kd: 9.51 nM
MS2 coat protein [2]; [4]
  apparent Kd: 14.1 nM

## UUUUUUAUGUAAGGAUAUCGAUUAUAUACACAUCCUACAUGAGGAUCACCCAUGUUUUAAUUUAUCGAGAAGGUACAUUGUCUG
MS2 coat protein [2]; [5]
  apparent Kd: 34.1 nM
MS2 coat protein [2]; [6]
  apparent Kd: 36.5 nM

## UUUUUUUAAUAGAAGGAGGACUUCAUGAGGAUCACCCAUGUGUUAGUACUUAGGAUAUGUAAUAACAUGAGGAUCACCCAUGUC
MS2 coat protein [2]; [5]
  apparent Kd: 51.9 nM
MS2 coat protein [2]; [6]
  apparent Kd: 48.7 nM

## UUUUUUUUGUGAGGAUAUACAACAUGAGGAUCACCCAUGUCAUGUUCAACAUGAGGAUCACCCAUGUAGAAGGCGCUUUUUUUU
MS2 coat protein [2]; [3]
  apparent Kd: 281 nM
MS2 coat protein [2]; [4]
  apparent Kd: 247 nM

## UUUUUUUUUAGAGGAUAUAUUGUGUGUUAUAUAAUAGAAGGCUAAACAUGACAUGACACAUGAGGAUCACCCAUGUAUGUCCAU
MS2 coat protein [2]; [5]
  apparent Kd: 22.7 nM
MS2 coat protein [2]; [6]
  apparent Kd: 18.2 nM

Source: the EternaBench riboswitch data
